Assay outcomes (PubChem)
Sampled rows, rich in hits. Any-hit rate of the full collection: about 1.8%.
M4 antag – CHRM4 antagonism in calcium assay; actives 0.73% (n = 360,000); P08173; CHO-hM4 cells, ACh EC80, Fluo-8 calcium fluorescence; inhibition, % at 3 µM;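 active = inhibition above its plate's cutoff, the mean inhibition of sample wells plus 3 SD, cut at about 27% in these data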;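 also: 0% = acetylcholine EC80 with DMSO and 100% = DMSO without agonist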
Target sequence (P08173 whole entry, looked up): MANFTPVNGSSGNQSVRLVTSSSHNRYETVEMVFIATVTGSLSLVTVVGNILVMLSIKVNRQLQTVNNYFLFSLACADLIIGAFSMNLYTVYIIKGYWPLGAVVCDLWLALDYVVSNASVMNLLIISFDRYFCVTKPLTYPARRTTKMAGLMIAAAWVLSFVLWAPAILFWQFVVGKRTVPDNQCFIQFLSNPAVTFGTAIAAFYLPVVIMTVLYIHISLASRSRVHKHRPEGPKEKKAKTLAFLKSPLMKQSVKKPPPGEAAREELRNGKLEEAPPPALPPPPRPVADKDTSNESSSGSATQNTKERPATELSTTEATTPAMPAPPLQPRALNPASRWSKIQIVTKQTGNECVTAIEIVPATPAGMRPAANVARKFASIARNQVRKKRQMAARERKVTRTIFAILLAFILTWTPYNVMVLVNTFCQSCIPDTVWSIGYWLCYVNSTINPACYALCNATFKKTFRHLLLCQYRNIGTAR
CHRM5 agonist – agonists of human muscarinic M5 receptor (CHRM5); activation, % at 3 µM; P08912; actives 0.19% (n = 360,000); CHO-K1 hM5 cells, Fluo-8 calcium fluorescence; 0% DMSO wells, 100% maximal acetylcholine response;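 active = activation above the run's mean over test compounds plus 3 SD, cut at about 23% in these data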;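 also: signal is peak over basal fluorescence ratio across the kinetic read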
CHRM5 PAM – positive allosteric modulators of human muscarinic M5 receptor; P08912; CHO-K1 hM5, Fluo-8 calcium, ACh EC20 PAM; 0% = ACh EC20, 100% = ACh EC100; activation, % at 3 µM; actives 0.3% (n = 360,000); AID 624038;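 active = activation above the run cutoff, the mean activation of all test compounds plus 3 SD, cut at about 18% in these data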
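Assay system: CHO-K1 hM5 cells. Also added: acetylcholine at EC20 concentration, added after compound. Dosing: 3 µM, single dose. Times: compound preincubation 140 s before EC20 acetylcholine addition. Signal: Fluo-8 calcium fluorescence. Measure: % activation relative to EC20 and EC100 ACh responses. Repeats: singlicate, one well per test compound.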
M5 antag – blocks acetylcholine activation of human M5 receptor. actives 0.59% (n = 360,000). AID 624040. P08912. inhibition, % at 3 µM. CHO-hM5 cells, Fluo-8 calcium fluorescence, ACh EC80;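 active = inhibition above a per-plate cutoff, the mean of that plate's test compounds plus 3 SD, cut at about 27% in these data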;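 also: 0% = acetylcholine EC80 with DMSO and 100% = DMSO without agonist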
M4 PAM – CHRM4 positive allosteric modulation | P08173 | activation, % at 3 µM | CHO-K1 hM4/Gqi5, Fluo-8 calcium fluorescence, ACh EC20; 0% = ACh EC20, 100% = maximal ACh | actives 0.4% (n = 360,000);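 active = activation above its plate's cutoff, the mean activation of sample wells plus 3 SD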
CHRM4 agonist – CHRM4 agonism in calcium assay. P08173. CHO-K1 hM4/Gqi5, Fluo-8 calcium fluorescence; vehicle 0%, full acetylcholine response 100%. activation, % at 3 µM. actives 0.14% (n = 360,000);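 active = activation above the run mean over all test wells plus 3 SD, cut at about 32% in these data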;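 also: peak over basal fluorescence ratio per well then scaled between controls; 0% = DMSO wells and 100% = acetylcholine at EC100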
* = called active by the depositor; ! = not confirmed by another sample.

What do the screens show for `O=C(Nc1cccc2c1CCCC2)c1cc(C2CCCCN2S(=O)(=O)c2cccs2)on1` (configuration not stated)?
M4 antag: 0; CHRM5 agonist: -2; CHRM5 PAM: -1; M5 antag: -7; M4 PAM: -7; CHRM4 agonist: 1

Results for CCOc1ccc(NC(=O)Cn2nnc(-c3ccc(C(N)=O)cc3)n2)cc1S(=O)(=O)N1CCCC1 ?
M4 antag: 6; CHRM5 agonist: 2; CHRM5 PAM: -6; M5 antag: 10; M4 PAM: 1; CHRM4 agonist: 1

Results for COc1cc(OC)cc(C(=O)Nc2ccc3c(c2)n(C)c(=O)n3C)c1 ?
M4 antag: -5; CHRM5 agonist: 2; CHRM5 PAM: 0; M5 antag: -8; M4 PAM: 3; CHRM4 agonist: 2

How did CCN(CC)CCNC(=O)c1ccc(NC(=O)c2cccc(S(=O)(=O)N3CCCCCC3)c2)cc1 do in these assays?
M4 antag: 79*; CHRM5 agonist: -11; CHRM5 PAM: -43; M5 antag: 79*; M4 PAM: -15; CHRM4 agonist: 1

Results for CCN(CC)C(=O)CSc1ccc(C(F)(F)F)cc1[N+](=O)[O-] ?
M4 antag: -7; CHRM5 agonist: -2; CHRM5 PAM: -4; M5 antag: 8; M4 PAM: 8; CHRM4 agonist: 2

How did O=C(C1CCN(S(=O)(=O)c2cnc[nH]2)CC1)N1CCN(c2ccc([N+](=O)[O-])cc2)CC1 do in these assays?
M4 antag: -9; CHRM5 agonist: -4; CHRM5 PAM: -2; M5 antag: 12; M4 PAM: 14*; CHRM4 agonist: 1

Results for Cc1cccc(C)c1NC(=O)C(C1CC1)n1c(=O)c(-c2cc3ccccc3[nH]2)nc2ccccc21 (configuration not stated) ?
M4 antag: -10; CHRM5 agonist: 6; CHRM5 PAM: 13; M5 antag: -10; M4 PAM: 4; CHRM4 agonist: 2

What do the screens show for `CCn1c(SCC(=O)N(Cc2ccccc2)C2CCS(=O)(=O)C2)nc2ccccc2c1=O` (configuration not stated)?
M4 antag: -6; CHRM5 agonist: 0; CHRM5 PAM: 1; M5 antag: -2; M4 PAM: 31*; CHRM4 agonist: -1

How did COc1ccc(-c2nn(-c3ccccc3)cc2C(=O)NC(=S)Nc2cc(Cl)ccc2Cl)cc1 do in these assays?
M4 antag: -1; CHRM5 agonist: 5; CHRM5 PAM: 22*; M5 antag: -16; M4 PAM: 27; CHRM4 agonist: 2

What do the screens show for `CCOC(=O)C1CCCN(C(=S)Nc2ccc(F)cc2)C1` (configuration not stated)?
M4 antag: -3; CHRM5 agonist: 23; CHRM5 PAM: -12; M5 antag: -3; M4 PAM: 2; CHRM4 agonist: 7

What do the screens show for `COC(=O)C1=NN(C(=O)c2cccc(Br)c2)C(O)(c2ccc(Cl)cc2)C1` (configuration not stated)?
M4 antag: 2; CHRM5 agonist: 16; CHRM5 PAM: -11; M5 antag: 3; M4 PAM: -5; CHRM4 agonist: 39*

How did O=[N+]([O-])c1cccc(OCCCN2CCC(Cc3ccccc3)CC2)c1 do in these assays?
M4 antag: 38*; CHRM5 agonist: -25; CHRM5 PAM: -32; M5 antag: 6; M4 PAM: -17; CHRM4 agonist: 14

Results for CC1(C(=O)Nc2ccc3c(c2)OCCO3)CCC(=O)N1C1CC1 (configuration not stated) ?
M4 antag: -4; CHRM5 agonist: 4; CHRM5 PAM: 1; M5 antag: -7; M4 PAM: -3; CHRM4 agonist: 1

What do the screens show for `CC(C)(C)C(=O)Nc1cccc(-c2nc3ccccc3c(=O)o2)c1`?
M4 antag: -7; CHRM5 agonist: 5; CHRM5 PAM: 0; M5 antag: 1; M4 PAM: 3; CHRM4 agonist: -2

Results for O=C(OCCN1CCCCC1)C1(c2ccccc2)CCCC1 ?
M4 antag: 91*; CHRM5 agonist: -11; CHRM5 PAM: -18; M5 antag: 99*; M4 PAM: -25; CHRM4 agonist: 1

How did O=C(Nc1ccc(F)cc1)Nc1cc(OCC(F)(F)F)cc(OCC(F)(F)F)c1 do in these assays?
M4 antag: 19; CHRM5 agonist: 8; CHRM5 PAM: -18; M5 antag: 30*; M4 PAM: -13; CHRM4 agonist: 12

How did Cc1ccc(S(=O)(=O)N2CCOCC2)cc1C(=O)NCCCN1CCCC1=O do in these assays?
M4 antag: -16; CHRM5 agonist: -2; CHRM5 PAM: -2; M5 antag: 1; M4 PAM: 8; CHRM4 agonist: 2

Results for c1cc2cc(CNc3nc(NCC4CC4)nc4ccsc34)ccc2o1 ?
M4 antag: 5; CHRM5 agonist: 3; CHRM5 PAM: -10; M5 antag: 16; M4 PAM: -6; CHRM4 agonist: 10

Results for COC(=O)c1ccc2nc(-c3ccco3)c(Cc3cccc(F)c3)n2c1 ?
M4 antag: -13; CHRM5 agonist: 4; CHRM5 PAM: 7; M5 antag: -8; M4 PAM: 15; CHRM4 agonist: 0

Results for CN(C)CCCN1c2ccccc2CCc2ccc(Cl)cc21 ?
M4 antag: 72*; CHRM5 agonist: 0; CHRM5 PAM: -19; M5 antag: 92*; M4 PAM: -17; CHRM4 agonist: 5

How did C[C@@H]1CN([C@@H](C)CO)C(=O)CCCn2nncc2CO[C@H]1CN(C)Cc1ccc(Oc2ccccc2)cc1 do in these assays?
M4 antag: 31*; CHRM5 agonist: -3; CHRM5 PAM: -1; M5 antag: 4; M4 PAM: -12; CHRM4 agonist: 0

Results for CCN(C(=O)CSc1nncs1)c1c(N)n(Cc2ccccc2)c(=O)[nH]c1=O ?
M4 antag: -17; CHRM5 agonist: -2; CHRM5 PAM: 29*; M5 antag: -7; M4 PAM: 2; CHRM4 agonist: 1

Results for OC(C#Cc1ccccc1)(c1ccccc1)c1ccccc1 ?
M4 antag: 8; CHRM5 agonist: -1; CHRM5 PAM: -2; M5 antag: 12; M4 PAM: -6; CHRM4 agonist: -1

What do the screens show for `COc1ccc(NC(=O)c2cc(C3CCCCN3C(=O)CCc3ccccc3)on2)c(C)c1` (configuration not stated)?
M4 antag: -6; CHRM5 agonist: 0; CHRM5 PAM: -2; M5 antag: 9; M4 PAM: -2; CHRM4 agonist: 4
